The values below come from publication PMC10786778 (Diabetes Therapy, 2023).

“Also recorded” adds a separate entry of the source. Like-named read-outs stand apart in the source and are kept apart here.

One data set concerns HbA1c. The data set can be described thus: HbA1c change in T2DM patients. Type of data set: in vivo, human. The gist of the method:
(§1)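 48 Chinese adults with T2DM, untreated with hypoglycemic agents for 3 months, randomized double-blind to placebo or 10, 25 or 50 mg oral tablets. Dosing was once every 2 weeks for 12 weeks (six doses), with 240.0 mL water, fasted on days 1 and 29. Values were measured by each site's standard procedure, compared with baseline or placebo, and summarized descriptively (mean, SD, median, range).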

For a further data set, the system named is glucagon. The data set is described as follows: Plasma glucagon level. The class given is in vivo, human.
The test system of another data set is fasting plasma glucose. The data set can be described thus: Fasting plasma glucose in T2DM patients. Type of data set: in vivo, human. The gist of the method:
as §1

Data set [1] can be described thus: Plasma pharmacokinetics of HSK7653 after first and last oral dose. The class given is in vivo, human.
A further data set in a line: Safety and tolerability. Type of data set: in vivo, human. Summed up:
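Safety in 48 T2DM patients given placebo or 10/25/50 mg tablets orally every 2 weeks for 12 weeks, then 2 weeks of safety follow-up. Monitoring covered adverse events, physical examination, blood and urine routine, biochemistry, amylase and lipase, vital signs, 12-lead ECG and hypoglycemic events. ADR incidence was tabulated per dose group and graded by severity.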

In the next data set the test system is C-peptide. The data set can be described thus: Serum C-peptide level. Type of data set: in vivo, human. The gist of the method: as §1
The test system of data set [2] is glycosylated albumin (GA). The data set can be described thus: Glycated albumin. The class given is in vivo, human. Summed up: as §1
The conditions of data set [3]: mass balance study; ref CTR20201559; cited from earlier work.
The subject of data set [4] is QT interval. The data set is described as follows: Plasma concentration QT analysis of single dose in healthy subjects. The following applies: dose of 25 mg or less every two weeks. The class given is in vivo, human.
Data set [5] deals with QT interval. To be noted: cited from earlier work.
Where [6] appears, read: day 85, 50 mg, among 11 subjects.

`CS(=O)(=O)n1cc2c(n1)CN([C@@H]1C[C@H](N)[C@@H](c3cc(F)ccc3F)O[C@@H]1C(F)(F)F)C2` [HSK7653, (2R,3S,5R,6S)-2-(2,5-difluorophenyl)-5-[2-(methylsulfonyl)-2,6-dihydropyrrolo[3,4-c]pyrazol-5(4H)-yl]-6-(trifluoromethyl)-tetrahydro-2H-pyran-3-amine]: the “HbA1c, Mean ± SD” value in the data set with HbA1c (Day 43, 10 mg) was found to be 7.7 ± 0.4. For the same compound, the “HbA1c, Mean ± SD” value in the data set on HbA1c (Day 43, 25 mg) is on record as 7.5 ± 0.6. In addition, in the data set on HbA1c (Day 43, 50 mg), the “HbA1c, Mean ± SD” value is 8.3 ± 1.0. Also, in the data set on HbA1c (Day 85, 10 mg), the “HbA1c, Mean ± SD” value is reported as 7.3 ± 0.3. The “HbA1c, Mean ± SD” value in the data set with HbA1c (Day 85, 25 mg) is recorded as 7.4 ± 0.7. In addition, the “HbA1c, Mean ± SD” value with HbA1c (Day 85, 50 mg) turned out to be 8.4 ± 1.1. Further, in the data set on HbA1c (setting [6]), the “subjects with HbA1c decreased significantly” value is reported as 5 subjects and the “subjects with HbA1c increased compared with baseline” value was determined as 6 subjects. In the data set with glucagon (10 mg dose group, 90–180 min after meal), the “glucagon level with increasing treatment time” value is reported as “gradually decreased to below the level of the placebo group”. For the same compound, in the data set with glucagon (25 and 50 mg dose groups, during treatment), the “glucagon level compared with the placebo group” value is given as “lower than the placebo group during treatment”. Further, in the data set on fasting plasma glucose (day 43, 10 mg), the “fasting blood glucose lower than baseline by” value was determined as 0.7 mmol/L and the “mean fasting blood glucose” value is 9.2 mmol/L. For the same compound, in the data set with fasting plasma glucose (day 43, 25 mg), the “fasting blood glucose lower than baseline by” value is 0.5 mmol/L and the “mean fasting blood glucose” value was 8.1 mmol/L. In the data set with fasting plasma glucose (day 43, 50 mg), the “fasting blood glucose increased from baseline by” value is recorded as 0.8 mmol/L. For the same compound, in the data set on fasting plasma glucose (day 85, 10 mg), the “fasting blood glucose decreased compared with the baseline by” value was found to be 0.7 mmol/L and the “mean fasting blood glucose” value is on record as 9.2 mmol/L. In addition, in the data set on fasting plasma glucose (day 85, 25 mg), the “fasting blood glucose decreased compared with the baseline by” value turned out to be 0.2 mmol/L and the “mean fasting blood glucose” value is recorded as 8.5 mmol/L. Besides, in data set [1] (10–50 mg every two weeks), the accumulation in vivo result is “not accumulated in vivo; also recorded: did not accumulated in body”, the “mean Rac_AUC” value was 1.0–1.1 and the “mean Rac_Cmax” value is recorded as 0.9–1.0. In [1] (human, plasma, oral, 10 mg, Tmax, median (min, max), multiple (last dose)), the time to peak (Tmax) (usually the time at which the peak concentration occurs) came out at 1 h. The Cmax (usually the maximum level reached in the sampled fluid or tissue) in data set [1] (human, plasma, oral, 25 mg, Cmax, mean ± SD (CV%), multiple (last dose)) worked out at 411 ng/mL. Also, the Tmax in data set [1] (human, plasma, oral, 25 mg, Tmax, median (min, max), single (first dose)) was determined as 2 h. Besides, in data set [1] (human, plasma, po), the Vd/F (as a rule, the volume of distribution divided by bioavailability) is 61.1 to 81.9 L and the half-life – broadly, how long it takes for the measured level to halve – lay in the range of 64 to 87 h. For the same compound, in data set [1] (human, plasma, po, median Tmax, dose range 10–50 mg), the time of peak concentration (Tmax) lay within 1 to 3 h. Besides, in the data set “Safety and tolerability” (10 mg dose group), the “incidence of ADR” value is listed as 33.3% and the “incidence of TEAEs” value was found to be 58.3%. For the same compound, in the data set “Safety and tolerability” (25 mg dose group), the “incidence of ADR” value is recorded as 58.3% and the “incidence of TEAEs” value came to 91.7%. In the data set “Safety and tolerability” (50 mg dose group), the “incidence of ADR” value was 75.0% and the “incidence of TEAEs” value was found to be 83.3%. The serious adverse events result in the data set “Safety and tolerability” (10–50 mg once every two weeks) is reported as “no serious adverse events”. Moreover, in “Safety and tolerability” (HSK7653 dose group total), the “ADR incidence: anemia” value is given as 5.6%, the “ADR incidence: decreased T wave amplitude of ECG” value was determined as 5.6%, the “ADR incidence: dizziness” value amounted to 2.8% and the “ADR incidence: dyspepsia” value is 11.1%. Further, in “Safety and tolerability” (HSK7653 dose group total), the “ADR incidence: electrocardiogram T wave abnormal” value is 8.3%, the “ADR incidence: hyperbilirubinemia” value amounted to 5.6%, the “ADR incidence: hyperlipidemia” value was found to be 8.3% and the “ADR incidence: hypertriglyceridemia” value was determined as 11.1%. Moreover, in “Safety and tolerability” (HSK7653 dose group total), the “ADR incidence: increased blood bilirubin” value came to 5.6%, the “ADR incidence: positive urine red blood cells” value turned out to be 5.6%, the “ADR incidence: upper respiratory tract infection” value is listed as 5.6% and the “ADR incidence: urinary tract infection” value was determined as 8.3%. Also, the “ADR incidence: white blood cells urine positive” value in the data set “Safety and tolerability” (HSK7653 dose group total) was determined as 8.3%. Besides, the “ADR incidence: prolonged QT interval of ECG” value in “Safety and tolerability” (HSK7653 dose group total (4/36)) is 11.1%. In the data set “Safety and tolerability” (doses of 10–50 mg, Chinese T2DM subjects), the tolerability entry is “well tolerated and safe”. Besides, in the data set on C-peptide (10 mg dose group), the “level of C-peptide with increasing treatment time” value is recorded as “gradually increased to a similar level as the placebo group”. In addition, the “level of C-peptide compared with the placebo group” value with C-peptide (25 and 50 mg dose groups) is “no significant change”. In data set [2] (day 43, 10 mg), the “GA level lower than the baseline by” value is given as 2.3% and the “mean GA value” turned out to be 21.2%. Moreover, in [2] (day 43, 25 mg), the “GA level lower than the baseline by” value was determined as 0.8% and the “mean GA value” turned out to be 21.0%. Moreover, in data set [2] (day 43, 50 mg), the “GA level higher than the baseline by” value is listed as 0.4% and the “mean GA value” came to 23.6%. The “mean GA value” in data set [2] (day 85, 10 mg) worked out at 20.0%. Besides, in data set [2] (day 85, 25 mg), the “mean GA value” turned out to be 20.5%. In addition, in data set [2] (day 85, 50 mg), the “mean GA value” was determined as 24.2%. Moreover, in data set [3], the fecal excretion is listed as 7.4%; the “hepatic metabolism, metabolites in feces” value is given as 5.7%; the “hepatic metabolism, metabolites in urine” value was 9.7%; the renal excretion is 68.1%. In the data set on QT interval [4], the “risk of prolongation of QT interval” value is recorded as “no significant risk of prolongation of QT interval”.
Take `N[C@@H](CC(=O)N1CCn2c(nnc2C(F)(F)F)C1)Cc1cc(F)c(F)cc1F` [sitagliptin]: the “effect on QTc interval” value in the data set with QT interval [5] (clinical dose 100 mg) is recorded as “does not correlate with an increase in QTc interval”. Also, the “effect on QT interval” value in the data set with QT interval [5] (super-therapeutic dose of 800 mg, clinical significance not significant) is “the QT interval is prolonged”.
With `CC#CCn1c(N2CCC[C@@H](N)C2)nc2c1c(=O)n(Cc1nc(C)c3ccccc3n1)c(=O)n2C` [linagliptin], the “effect on QTc interval” value in the data set on QT interval [5] (doses of 5 and 100 mg, compared with placebo) was “did not increase the QTc interval”.
With `Cc1cc(N2CCN([C@@H]3CN[C@H](C(=O)N4CCSC4)C3)CC2)n(-c2ccccc2)n1` [Teneligliptin], the “effect on QT interval” value in the data set on QT interval [5] (only at 4 times the normal dose (160.0 mg/day)) was “significantly prolonged the QT interval”.
